# The list is not random: actives were taken first. Their share in the collection is about 2.3%.
# TRPC4 agonist: activators of mouse TRPC4 channel. Q9QUQ5. HEK293 TRPC4beta/mu-opioid, Fluo4 calcium fluorescence; hits give high values. B-score at 10 µM. 310,000 compounds, 0.49% hits;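 active means B-score above 5 SD of library B-scores, and initial fluorescence ratio not above library mean plus 5 SD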;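 further: positive B-score marks a calcium rise read as TRPC4 activation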
#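 Assay system: HEK293 cells stably co-expressing mouse TRPC4beta and mu-opioid receptor / Timing: Fluo4 dye loading 45 min at room temperature, 110 s recording / Signal: Fluo4 calcium-sensitive dye fluorescence, kinetic, 1 Hz baseline / Read-out: integrated baseline-normalised fluorescence ratio, converted to per-well B score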
# TRPC6 inh: mouse TRPC6 channel inhibition; Q61143; HEK293-TRPC6, membrane potential dye, ACh-evoked depolarization; hits give low values; B-score at 10 µM; 310,000 compounds, 1.1% hits; AID 2553;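 active means B-score under library mean minus 3 SD, initial fluorescence not abnormally high, positive integrated signal ratio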;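 further: B-score derived from integrated fluorescence ratio over the kinetic read; more negative B-score means stronger inhibition of depolarization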
# Target sequence (Q61143 whole entry, looked up): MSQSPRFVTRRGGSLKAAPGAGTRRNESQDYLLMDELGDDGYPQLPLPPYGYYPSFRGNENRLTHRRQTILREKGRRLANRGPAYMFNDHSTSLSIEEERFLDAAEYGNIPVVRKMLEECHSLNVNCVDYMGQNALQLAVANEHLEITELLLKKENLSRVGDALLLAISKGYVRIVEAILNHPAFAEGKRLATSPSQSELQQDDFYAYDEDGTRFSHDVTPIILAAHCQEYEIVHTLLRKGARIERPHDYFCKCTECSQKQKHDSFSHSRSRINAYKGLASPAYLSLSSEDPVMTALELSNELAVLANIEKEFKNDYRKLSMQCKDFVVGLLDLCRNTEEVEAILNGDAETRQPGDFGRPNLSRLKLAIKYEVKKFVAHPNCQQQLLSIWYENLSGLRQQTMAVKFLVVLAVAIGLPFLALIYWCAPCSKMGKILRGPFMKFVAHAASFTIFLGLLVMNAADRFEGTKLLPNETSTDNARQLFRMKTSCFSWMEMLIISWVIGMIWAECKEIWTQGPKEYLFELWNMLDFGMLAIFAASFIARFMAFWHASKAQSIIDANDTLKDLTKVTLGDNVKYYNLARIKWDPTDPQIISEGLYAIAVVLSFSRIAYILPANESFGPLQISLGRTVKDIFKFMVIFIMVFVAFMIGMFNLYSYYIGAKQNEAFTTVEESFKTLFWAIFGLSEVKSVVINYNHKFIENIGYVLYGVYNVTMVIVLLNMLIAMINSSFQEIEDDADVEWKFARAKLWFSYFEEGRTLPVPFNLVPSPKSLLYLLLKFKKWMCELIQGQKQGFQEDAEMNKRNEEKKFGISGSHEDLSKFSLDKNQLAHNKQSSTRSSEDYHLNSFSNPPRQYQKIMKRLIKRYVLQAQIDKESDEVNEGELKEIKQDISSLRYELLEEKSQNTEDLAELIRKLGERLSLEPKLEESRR
# TRPC4 potent: TRPC4 (mouse) allosteric potentiation. HEK293 TRPC4beta/mu-opioid, DAMGO EC20, Fluo-4 Ca2+ flux; hits give high values. B-score at 10 µM. 310,000 compounds, 0.42% hits. AID 2227;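 active means B-score of calcium response area above 5 SD of library B-scores, with initial fluorescence ratio within 5 SD of library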;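 further: B-score of integrated fluorescence ratio over time as area under calcium response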
# TRPC6 act: mouse TRPC6 channel activation. HEK293-TRPC6 membrane potential dye fluorescence; hits give high values. 310,000 compounds, 0.13% hits. B-score at 10 µM. Q61143;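 active means B-score of the integrated fluorescence ratio above library mean plus 3 SD, and starting fluorescence ratio within library mean plus 5 SD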;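 further: higher score means more depolarization so channel activation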
# TRPC4 block: blocks the mouse TRPC4 cation channel; Q9QUQ5; HEK293 TRPC4beta/mu-opioid, DAMGO-evoked Fluo4 calcium flux; hits give low values; B-score at 10 µM; 300,000 compounds, 0.39% hits; AID 2247;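 active means B-score over 3 SD under the library average, no early fluorescence shift, positive overall ratio signal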
#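 material = TRPC4beta/mu-opioid receptor HEK293 cell line | probe or stimulus = sequential submaximal and maximal DAMGO stimulation | compound dosing = one concentration per compound | measured by = Fluo4 Ca2+ flux fluorescence | evaluation = integrated fluorescence ratio relative to baseline, converted to per-well B score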
# TRPC4 spec 2: second selectivity test of TRPC6 inhibitors: effect on mouse TRPC4; shares compounds with TRPC6 inh; HEK293 TRPC4/MOR, membrane potential dye fluorescence; channel activated by saturating DAMGO dose; inhibition, % at 10 µM; 920 compounds, 42% hits; AID 2776;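 active means compounds whose fluorescence signal differed from control wells by over 3 SD, either direction, in both duplicate plates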
# TRPC4 spec: tests whether TRPC6 inhibitors also affect mouse TRPC4. 920 compounds, 61% hits. shares compounds with TRPC6 inh. activity change, negative = inhibition, % at 10 µM. AID 2777. HEK293 TRPC4/mu-opioid, membrane potential fluorescence;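 active means rise or fall in signal beyond 3 SD of buffer-only wells in both replicate plates, either sign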;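 further: integrated kinetic ratio of fluorescence range over baseline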
# HEK293 MPD ctr 2-1: second counter-screen for TRPC6 inhibitors: parental HEK293 cells; 920 compounds, 31% hits; shares compounds with TRPC6 inh; signal change vs control, % at 10 µM; parental HEK293 membrane potential dye fluorescence; maximal acetylcholine challenge after compound addition;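 active means membrane potential signal moving either way by over 3 SD of the maximum-effect control, in both duplicate plates, meaning non-specific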
# HEK293 MPD ctr-1: parental HEK293 nonspecific activity of TRPC6 inhibitors. shares compounds with TRPC6 inh. parental HEK293 membrane potential dye fluorescence. membrane potential signal change, % at 10 µM. 920 compounds, 60% hits. AID 2780;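 active means membrane potential signal shifting up or down by more than 3 SD of buffer-only wells, on both duplicate plates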
# HEK293 MPD ctr-2: parental HEK293 nonspecific activity of TRPC6 modulators. shares compounds with TRPC6 inh. membrane potential dye fluorescence. membrane potential signal change, % at 10 µM. 2,400 compounds, 51% hits;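 active means membrane potential signal moves up or down beyond 5 SD from buffer-only wells, on both duplicate plates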
# HEK293 MPD ctr 2-2: parental HEK293 nonspecific activity of TRPC6 modulators, second screen; 2,400 compounds, 14% hits; shares compounds with TRPC6 inh; AID 488926; inhibition, % at 10 µM; membrane potential dye fluorescence; after compound, maximal acetylcholine stimulation;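 active means membrane potential signal drops by more than 5 SD from the mean control signal, in both duplicate plates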;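 further: plate controls were acetylcholine ECmax control wells for no effect and buffer only wells for full effect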
# TRPC4 ctr mod: mouse TRPC4 off-target activity of TRPC6 modulators; shares compounds with TRPC6 inh; HEK293 TRPC4/mu-opioid, membrane potential fluorescence; percent change from control (negative = decrease, positive = increase), % at 10 µM; 2,400 compounds, 69% hits; AID 488927;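 active means membrane potential signal moved up or down beyond 5 SD of buffer control wells, in both duplicate plates, actives on both sides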;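 further: plate controls were assay buffer wells for no effect and DAMGO maximal-effect wells for full effect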
# TRPC4 ctr inh 2: second selectivity test of TRPC6 modulators against mouse TRPC4 | AID 488928 | shares compounds with TRPC6 inh | HEK293 TRPC4/mu-opioid, membrane potential dye fluorescence; stimulated with maximal-effect DAMGO | 2,400 compounds, 55% hits | inhibition, % at 10 µM;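 active means drop in membrane potential signal beyond 5 SD of the control wells in both duplicate plates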;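 further: TRPC4 counter screen for TRPC6 hits run under conditions tuned for TRPC6 not TRPC4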
# TRPC6 inh conf: confirmation of mouse TRPC6 inhibitors; shares compounds with TRPC6 inh; HEK293-TRPC6, membrane potential dye, ACh-evoked depolarization; inhibition, % at 10 µM; 3,300 compounds, 43% hits;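 active means fluorescence ratio falls more than 5 SD below the full-stimulation control mean, in both duplicate runs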;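 further: integrated fluorescence ratio of peak minus minimum over baseline after agonist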
# TRPC6 act conf: mouse TRPC6 activator confirmation | shares compounds with TRPC6 inh | activation, % at 10 µM | HEK293-TRPC6 membrane potential dye fluorescence, FDSS | AID 488961 | 2,800 compounds, 11% hits;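 active means ratio signal rise beyond 5 SD above unstimulated control wells' mean, seen in both duplicate runs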;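 further: plate controls were buffer EC0 wells for no effect and acetylcholine ECmax response for full effect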
# * hit, by the source's call; i = inactive; . = no result given; + = active, no number.
SMILES,TRPC4 agonist,TRPC6 inh,TRPC4 potent,TRPC6 act,TRPC4 block,HEK293 MPD ctr-2,HEK293 MPD ctr 2-2,TRPC4 ctr mod,TRPC4 ctr inh 2,TRPC6 inh conf,TRPC6 act conf,others
O=C1c2ccccc2C(=O)c2c1cccc2N1CCOCC1,i,i,i,i,i,.,.,.,.,.,.,
Oc1cccc(C(=S)N2CCC(Cc3ccccc3)CC2)c1,i,i,i,i,i,.,.,.,.,.,.,
CC1CCN(S(=O)(=O)c2ccc(Cl)cc2Br)CC1,i,i,i,i,i,.,.,.,.,.,.,
CN(CC(=O)Nc1ccc(N2CCOCC2)cc1)C(=O)CCc1cc(C(C)(C)C)c(O)c(C(C)(C)C)c1,i,i,i,i,i,.,.,.,.,.,.,
Cc1ccc(NC(=O)C(C)OC(=O)CCN=C2NS(=O)(=O)c3ccccc32)cc1 (stereo not given),i,i,i,i,i,.,.,.,.,.,.,
N#C/C(=C/c1ccc(N2CCOCC2)o1)C(=O)Nc1ccccc1,i,i,i,50.4*,i,+,+,133.5%*,i,.,321.5%*,
CC1=CC(C)(C)N(C(=O)CNC2CCCCC2)c2cc(C)ccc21,i,-5.56*,i,i,i,125.5%*,i,35.5%*,57.5%*,50.5%*,i,
CCc1noc(C)c1C(=O)Nc1ccc(S(=O)(=O)N2CCCCC2)cc1,i,i,i,i,i,.,.,.,.,.,.,
NC(=O)NC(=O)COC(=O)/C=C/c1cccc(Br)c1,i,i,i,i,i,.,.,.,.,.,.,
CC(C)(C)c1cc(S(=O)(=O)CCc2ccncc2)cc(C(C)(C)C)c1F,i,i,i,i,i,.,.,.,.,.,.,
CN(C)S(=O)(=O)c1ccc(C(=O)Nc2nnc(-c3ccc4c(c3)CCCC4)o2)cc1,i,-5.56*,i,i,i,i,i,i,i,i,i,
CCCCn1c2ccc(F)cc2c2nnc(SCCN3CCCCC3)nc21,i,-5.62*,i,i,i,-73.5%*,i,-19.0%*,38.0%*,i,i,
O=c1cc(C(F)(F)F)[nH]c2ccc(C(F)(F)F)cc12,i,-6.97*,i,i,i,.,.,.,.,104.5%*,.,TRPC4 spec 2=i;TRPC4 spec=15.2%*;HEK293 MPD ctr 2-1=i;HEK293 MPD ctr-1=11.4%*
O=C1CC2(CCN(C(=O)c3ccccc3Cl)CC2)Oc2ccccc21,i,i,i,i,i,.,.,.,.,.,.,
COc1ccc(-c2ccc(NC(=O)c3ccc(Br)o3)cc2)nn1,i,i,i,i,i,.,.,.,.,.,.,
CCc1nnc(NC(=O)CCC(=O)NC2CCCCCC2)s1,i,i,i,i,i,.,.,.,.,.,.,
CCOc1ccc(NS(=O)(=O)c2ccc(C(=O)NCC(c3ccc(OC)cc3)N3CCCC3)cc2)cc1 (stereo not given),i,i,i,i,i,.,.,.,.,.,.,
O=C(NN=C1CCCC1)c1ccccc1[N+](=O)[O-],i,-5.64*,i,i,i,i,i,8.0%*,i,i,i,
Cc1cccc(NC(=S)NC2CC3CCC(C2)N3Cc2ccco2)c1C (stereo not given),i,i,i,i,i,.,.,.,.,.,.,
Cc1nn(-c2ccccc2)nc1CNC(=O)C1CC1,i,i,i,i,i,.,.,.,.,.,.,
O=C(O)c1cccnc1C(=O)N1CCc2c([nH]c3ccccc23)C1C(F)(F)F (stereo not given),i,i,i,i,i,.,.,.,.,.,.,
O=c1c(O)c(-c2cccs2)oc2ccc(Cl)cc12,i,i,i,76.3*,i,+,i,326.5%*,82.5%*,i,334.0%*,
c1ccc(-n2ncc3c(N4CCC5(CC4)OCCO5)ncnc32)cc1,i,-7.69*,i,i,i,.,.,.,.,i,i,TRPC4 spec 2=i;TRPC4 spec=i;HEK293 MPD ctr 2-1=220.5%*;HEK293 MPD ctr-1=i
COc1ccc(-c2csc(N(CCCN(C)C)C(=O)c3ccccc3Cl)n2)cc1,i,-7.94*,i,i,i,.,.,.,.,58.9%*,i,TRPC4 spec 2=37.0%*;TRPC4 spec=i;HEK293 MPD ctr 2-1=i;HEK293 MPD ctr-1=i
Cc1c(C)n(C)c2ccc(C(=O)NCCCN3CCN(c4ccc(F)cc4)CC3)cc12,i,i,i,i,i,.,.,.,.,.,.,
CCOc1ccc(Nc2cc(C)nc3ccc(C)cc23)cc1,i,-6.41*,i,i,i,-135.0%*,i,-29.0%*,58.0%*,50.0%*,i,
CN(C)C(=O)c1c([N+](=O)[O-])c(C(C)(C)C)nn1C,i,-6.23*,i,i,i,i,i,i,i,i,i,
CN1CCc2c(sc3c2c(=O)n(-c2cccc(Cl)c2)c2nncn32)C1,i,-5.52*,i,i,i,i,i,7.0%*,i,i,i,

# From PubChem
